{"source": "paper PMC9283309", "about": "(Journal of medicinal chemistry, 2022)", "key": {"[1]": {"conditions": "co-administered i.m. with ovalbumin (OVA); cited from earlier work"}, "[2]": {"tested_on": "OVA-specific IgG, IgG1, IgG2b", "assay": "Antibody response assay: serum OVA-specific IgG, IgG1, IgG2b by ELISA", "type": "in vivo, C57BL/6J mice", "conditions": "14 days after a single immunization, i.m. with OVA, 10 mg/kg", "summary_of_the_method": "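Female 8-week C57BL/6J mice (ca. 20 g) injected i.m. on day 0 with 100 μg OVA (5 mg/kg) plus 200 μg (10 mg/kg) test compound in DMSO:Tween 80:saline (1:1:8); serum taken day 14. ELISA: plates coated with 5 μg/mL OVA overnight at 4 °C, blocked 1% BSA 1 h, serum (diluted in 1% BSA) 2 h, HRP anti-mouse IgG/IgG1/IgG2b 1 h RT, TMB, A450.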"}, "[3]": {"tested_on": "murine melanoma (B16-OVA)", "conditions": "combination with checkpoint inhibitor anti-PD-L1, diprovocim/OVA i.m.; cited from earlier work"}, "[4]": {"tested_on": "adaptive immune response (CD4- and CD-8 dependent responses)", "assay": "In vivo adjuvant activity on co-administration with OVA", "set-up": "species or system C57BL/6J mice", "conditions": "i.m. with OVA, 10 mg/kg"}, "mTLR1/TLR2": {"target": "mTLR1/TLR2 (Mus musculus, UniProt Q9EPQ1+Q9QUN7)", "sequence (Q9EPQ1 26-795)": "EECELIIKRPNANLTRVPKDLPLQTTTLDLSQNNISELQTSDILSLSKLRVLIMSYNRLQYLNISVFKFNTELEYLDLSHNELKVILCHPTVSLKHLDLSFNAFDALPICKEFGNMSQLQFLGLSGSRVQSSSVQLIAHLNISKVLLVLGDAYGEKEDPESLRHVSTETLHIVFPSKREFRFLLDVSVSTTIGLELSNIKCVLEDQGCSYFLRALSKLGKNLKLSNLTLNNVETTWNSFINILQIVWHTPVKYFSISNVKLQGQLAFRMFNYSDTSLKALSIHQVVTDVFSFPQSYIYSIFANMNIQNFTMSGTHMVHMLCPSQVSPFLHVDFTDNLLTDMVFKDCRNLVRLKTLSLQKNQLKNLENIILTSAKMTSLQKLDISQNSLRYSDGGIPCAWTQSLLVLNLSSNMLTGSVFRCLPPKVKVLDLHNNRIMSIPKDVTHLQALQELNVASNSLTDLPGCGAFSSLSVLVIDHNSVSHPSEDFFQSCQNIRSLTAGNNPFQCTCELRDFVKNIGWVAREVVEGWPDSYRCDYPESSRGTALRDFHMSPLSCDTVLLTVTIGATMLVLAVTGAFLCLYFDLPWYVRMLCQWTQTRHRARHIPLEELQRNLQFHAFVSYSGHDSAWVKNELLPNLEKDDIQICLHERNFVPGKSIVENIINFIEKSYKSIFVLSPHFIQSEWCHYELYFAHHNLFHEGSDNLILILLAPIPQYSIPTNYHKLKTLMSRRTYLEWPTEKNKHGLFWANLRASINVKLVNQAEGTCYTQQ", "sequence (Q9QUN7 25-784)": "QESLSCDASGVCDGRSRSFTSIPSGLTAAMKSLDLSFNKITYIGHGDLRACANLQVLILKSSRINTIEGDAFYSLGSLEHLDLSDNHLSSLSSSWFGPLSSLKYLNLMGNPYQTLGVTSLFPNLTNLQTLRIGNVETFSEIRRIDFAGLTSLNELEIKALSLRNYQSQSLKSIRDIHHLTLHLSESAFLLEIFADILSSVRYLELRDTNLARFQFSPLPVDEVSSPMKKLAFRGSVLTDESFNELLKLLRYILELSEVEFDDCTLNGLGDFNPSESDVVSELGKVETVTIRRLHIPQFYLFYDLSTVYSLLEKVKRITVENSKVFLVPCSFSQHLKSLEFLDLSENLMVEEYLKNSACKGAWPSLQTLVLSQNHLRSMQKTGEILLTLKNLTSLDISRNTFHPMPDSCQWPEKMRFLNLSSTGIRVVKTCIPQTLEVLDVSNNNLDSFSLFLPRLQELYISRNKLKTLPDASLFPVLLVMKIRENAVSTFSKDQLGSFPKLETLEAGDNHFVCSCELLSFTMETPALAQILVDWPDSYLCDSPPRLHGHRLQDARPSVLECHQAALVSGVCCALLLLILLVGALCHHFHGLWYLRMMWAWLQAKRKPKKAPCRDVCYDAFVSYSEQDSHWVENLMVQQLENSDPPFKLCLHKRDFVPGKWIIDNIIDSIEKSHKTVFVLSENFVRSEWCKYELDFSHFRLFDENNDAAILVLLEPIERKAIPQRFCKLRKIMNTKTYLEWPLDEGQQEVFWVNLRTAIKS", "type": "cell-based, mouse (C57BL/6J)", "conditions": "mouse macrophages; for murine efficacy/activity in words: compared with diprovocim-1"}, "hTLR1/TLR2": {"target": "hTLR1/TLR2 (Homo sapiens, UniProt O60603+Q15399)", "sequence (Q15399 25-786)": "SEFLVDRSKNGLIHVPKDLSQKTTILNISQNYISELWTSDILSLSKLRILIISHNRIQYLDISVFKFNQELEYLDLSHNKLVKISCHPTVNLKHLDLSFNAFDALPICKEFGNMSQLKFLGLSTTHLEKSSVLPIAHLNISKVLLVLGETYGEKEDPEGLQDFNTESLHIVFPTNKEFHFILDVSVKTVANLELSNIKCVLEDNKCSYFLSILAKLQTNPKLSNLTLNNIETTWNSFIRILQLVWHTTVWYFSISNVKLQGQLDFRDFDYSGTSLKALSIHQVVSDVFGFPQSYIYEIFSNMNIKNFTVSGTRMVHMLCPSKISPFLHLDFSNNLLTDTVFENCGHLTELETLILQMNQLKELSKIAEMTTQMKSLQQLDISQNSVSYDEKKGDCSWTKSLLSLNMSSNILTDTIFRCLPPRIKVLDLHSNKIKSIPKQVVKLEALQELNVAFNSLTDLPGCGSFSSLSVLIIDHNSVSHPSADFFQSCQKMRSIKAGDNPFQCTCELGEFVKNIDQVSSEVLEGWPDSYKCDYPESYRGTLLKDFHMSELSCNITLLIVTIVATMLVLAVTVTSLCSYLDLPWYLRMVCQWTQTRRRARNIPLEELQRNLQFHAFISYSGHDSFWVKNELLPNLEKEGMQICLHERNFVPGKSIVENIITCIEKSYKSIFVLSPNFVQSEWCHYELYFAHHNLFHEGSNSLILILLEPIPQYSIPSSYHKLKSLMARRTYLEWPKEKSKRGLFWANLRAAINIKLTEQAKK", "sequence (O60603 21-784)": "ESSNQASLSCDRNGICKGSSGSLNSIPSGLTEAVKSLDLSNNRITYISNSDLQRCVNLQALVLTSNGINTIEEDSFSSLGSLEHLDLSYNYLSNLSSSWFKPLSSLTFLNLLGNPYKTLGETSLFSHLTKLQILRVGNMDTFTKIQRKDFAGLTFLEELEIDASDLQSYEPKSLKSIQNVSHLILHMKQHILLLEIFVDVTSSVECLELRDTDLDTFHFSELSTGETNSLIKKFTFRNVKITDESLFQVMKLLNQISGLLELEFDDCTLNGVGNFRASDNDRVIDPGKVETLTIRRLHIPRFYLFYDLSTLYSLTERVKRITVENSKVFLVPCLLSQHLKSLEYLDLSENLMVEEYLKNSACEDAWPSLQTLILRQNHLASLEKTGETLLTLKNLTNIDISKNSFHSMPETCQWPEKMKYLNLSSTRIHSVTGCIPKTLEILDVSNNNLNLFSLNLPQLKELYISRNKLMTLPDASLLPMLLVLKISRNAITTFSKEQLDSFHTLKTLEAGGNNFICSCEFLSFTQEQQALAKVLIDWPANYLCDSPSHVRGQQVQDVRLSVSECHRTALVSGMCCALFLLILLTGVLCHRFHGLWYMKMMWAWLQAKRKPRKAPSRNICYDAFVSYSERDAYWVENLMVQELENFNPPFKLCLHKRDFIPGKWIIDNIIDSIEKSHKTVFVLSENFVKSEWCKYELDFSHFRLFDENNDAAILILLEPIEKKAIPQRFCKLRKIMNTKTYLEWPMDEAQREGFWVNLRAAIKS", "assay": "Stimulated release of TNF-α from differentiated THP-1 cells", "type": "cell-based", "conditions": "text comment on Figure 3 data, compared with diprovocim-1"}, "TLR4": {"tested_on": "TLR4", "type": "cell-based, mouse", "conditions": "500 nM, diprovocim-X versus diprovocim-1"}, "TLR2": {"target": "TLR2 (Homo sapiens, UniProt O60603+Q15399)", "sequence (O60603 21-784)": "as above", "sequence (Q15399 25-786)": "as the sequence (Q15399 25-786) above", "type": "cell-based", "conditions": "5 nM; anti-TLR2 20 μg/mL, 1 h pretreatment", "summary_of_the_method": "(§1)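 THP-1 cells PMA-differentiated (100 nM, 24 h) then rested 24 h in fresh RPMI/10% FBS. Cells pretreated 1 h with neutralizing anti-TLR1, anti-TLR2 or anti-TLR6 (20 μg/mL) before stimulation with 5 nM test compound; no-antibody wells as control. TNF-α release was the read-out.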"}, "TLR1": {"target": "TLR1 (Homo sapiens, UniProt O60603+Q15399)", "sequence (Q15399 25-786)": "as above", "sequence (O60603 21-784)": "as the sequence (O60603 21-784) above", "type": "cell-based", "conditions": "5 nM; anti-TLR1 20 μg/mL, 1 h pretreatment", "summary_of_the_method": "as §1"}}}
{"compound": "O=C(N[C@H]1C[C@@H]1c1ccccc1)[C@@H]1CN(C(=O)c2ccc(C(=O)N3C[C@@H](C(=O)N[C@H]4C[C@@H]4c4ccccc4)[C@H](C(=O)N[C@H]4C[C@@H]4c4ccccc4)C3)cc2)C[C@H]1C(=O)N[C@H]1C[C@@H]1c1ccccc1", "note": "[compound 1]", "values": [{"measurement": "adjuvant activity in mice", "setting": "[1]", "result": "effective adjuvant"}, {"measurement": "OVA-specific circulating antibodies (IgG, IgG1, IgG2b)", "setting": "[2]", "result": "strong responses"}, {"measurement": "tumor response, B16-OVA", "setting": "[3]", "result": "eradicated tumors"}, {"measurement": "adjuvant activity in mice", "setting": "[4]", "result": "comparable adjuvant activity"}]}
{"compound": "CC(C)(C)OC(=O)NCCCCCCCCCCCCNC(=O)[C@@H]1CN(C(=O)c2ccc(C(=O)N3C[C@@H](C(=O)N[C@H]4C[C@@H]4c4ccccc4)[C@H](C(=O)N[C@H]4C[C@@H]4c4ccccc4)C3)cc2)C[C@H]1C(=O)N[C@H]1C[C@@H]1c1ccccc1", "note": "[compound 17, tert-Butyl (12-((3S,4S)-1-(4-((3S,4S)-3,4-bis(((1S,2R)-2-phenylcyclopropyl)carbamoyl)-pyrrolidine-1-carbonyl)benzoyl)-4-(((1S,2R)-2-phenylcyclopropyl)carbamoyl)pyrrolidine-3-carboxamido)dodecyl)carbamate]", "values": [{"measurement": "murine efficacy/activity in words", "setting": "mTLR1/TLR2", "result": "did not display this increased or improved murine activity"}]}
{"compound": "C#CCCCCCCCCCCCCNC(=O)[C@@H]1CN(C(=O)c2ccc(C(=O)N3C[C@@H](C(=O)N[C@H]4C[C@@H]4c4ccccc4)[C@H](C(=O)N[C@H]4C[C@@H]4c4ccccc4)C3)cc2)C[C@H]1C(=O)N[C@H]1C[C@@H]1c1ccccc1", "note": "[compound 19, (3S,4S)-1-(4-((3S,4S)-3,4-Bis(((1S,2R)-2-phenylcyclopropyl)carbamoyl)pyrrolidine-1-carbonyl)-benzoyl)-N^3-((1S,2R)-2-phenylcyclopropyl)-N^4-(tetradec-13-yn-1-yl)pyrrolidine-3,4-dicarboxamide]", "values": [{"measurement": "response efficacy in words", "setting": "hTLR1/TLR2", "result": "small improvement in the response efficacy"}]}
{"compound": "O=C(NCCCCCCCCc1ccc(O)cc1)[C@@H]1CN(C(=O)c2ccc(C(=O)N3C[C@@H](C(=O)N[C@H]4C[C@@H]4c4ccccc4)[C@H](C(=O)N[C@H]4C[C@@H]4c4ccccc4)C3)cc2)C[C@H]1C(=O)N[C@H]1C[C@@H]1c1ccccc1", "note": "[compound 26, (3S,4S)-1-(4-((3S,4S)-3,4-Bis(((1S,2R)-2-phenylcyclopropyl)carbamoyl)pyrrolidine-1-carbonyl)-benzoyl)-N^3-(8-(4-hydroxyphenyl)octyl)-N^4-((1S,2R)-2-phenylcyclopropyl)pyrrolidine-3,4-dicarboxamide]", "values": [{"measurement": "murine efficacy/activity in words", "setting": "mTLR1/TLR2", "result": "substantial increase in efficacy"}]}
{"compound": "Nc1ccc(CCCCCCCCNC(=O)[C@@H]2CN(C(=O)c3ccc(C(=O)N4C[C@@H](C(=O)N[C@H]5C[C@@H]5c5ccccc5)[C@H](C(=O)N[C@H]5C[C@@H]5c5ccccc5)C4)cc3)C[C@H]2C(=O)N[C@H]2C[C@@H]2c2ccccc2)cc1", "note": "[compound 27, (3S,4S)-N^3-(8-(4-Aminophenyl)octyl)-1-(4-((3S,4S)-3,4-bis(((1S,2R)-2-phenylcyclopropyl)-carbamoyl)pyrrolidine-1-carbonyl)benzoyl)-N^4-((1S,2R)-2-phenylcyclopropyl)pyrrolidine-3,4-dicarboxamide]", "values": [{"measurement": "murine efficacy/activity in words", "setting": "mTLR1/TLR2", "result": "substantial increase in efficacy"}]}
{"compound": "CC(C)(C)OC(=O)NCC(=O)OCCCCCCCCCCCCNC(=O)[C@@H]1CN(C(=O)c2ccc(C(=O)N3C[C@@H](C(=O)N[C@H]4C[C@@H]4c4ccccc4)[C@H](C(=O)N[C@H]4C[C@@H]4c4ccccc4)C3)cc2)C[C@H]1C(=O)N[C@H]1C[C@@H]1c1ccccc1", "note": "[compound 35, 12-((3S,4S)-1-(4-((3S,4S)-3,4-Bis(((1S,2R)-2-phenylcyclopropyl)carbamoyl)-pyrrolidine-1-carbonyl)benzoyl)-4-(((1S,2R)-2-phenylcyclopropyl)carbamoyl)-pyrrolidine-3-carboxamido)dodecyl-2-((tert-butoxycarbonyl)amino)acetate]", "values": [{"measurement": "efficacy as a TNF inducer in mouse macrophage cultures", "setting": "TLR4", "result": "greater efficacy"}, {"measurement": "dependence of TNF-α release on TLR2", "setting": "TLR2", "result": "dependent"}, {"measurement": "fold more active than diprovocim-1", "setting": "mTLR1/TLR2; EC50 compared with diprovocim-1", "result": 2, "unit": "fold"}, {"measurement": "dependence of TNF-α release on TLR1", "setting": "TLR1", "result": "dependent"}, {"measurement": "OVA-specific circulating antibodies (IgG, IgG1, IgG2b)", "setting": "[2]", "result": "strong responses"}, {"measurement": "adjuvant activity in mice", "setting": "[4]", "result": "matching or surpassing the in vivo activity of diprovocim-1"}]}
{"compound": "CC(C)(C)OC(=O)NCCOCCOCCOCCOCCC(=O)OCCCCCCCCCCCCNC(=O)[C@@H]1CN(C(=O)c2ccc(C(=O)N3C[C@@H](C(=O)N[C@H]4C[C@@H]4c4ccccc4)[C@H](C(=O)N[C@H]4C[C@@H]4c4ccccc4)C3)cc2)C[C@H]1C(=O)N[C@H]1C[C@@H]1c1ccccc1", "note": "[compound 55, 12-((3S,4S)-1-(4-((3S,4S)-3,4-Bis(((1S,2R)-2-phenylcyclopropyl)carbamoyl)pyrrolidine-1-carbonyl)benzoyl)-4-(((1S,2R)-2-phenylcyclopropyl)carbamoyl)pyrrolidine-3-carboxamido)-dodecyl 2,2-dimethyl-4-oxo-3,8,11,14,17-pentaoxa-5-azaicosan-20-oate]", "values": [{"measurement": "murine efficacy/activity in words", "setting": "mTLR1/TLR2", "result": "modest increase in the efficacy"}]}
